The source of these data is ChEMBL document CHEMBL1157302, “Quinone reductase induction as a biomarker for cancer chemoprevention” (J Nat Prod, 2006).

Activity calls are given as the source filed them. The rule behind the calls is not given here.

Data set [1] is described as follows: Inhibition of mouse Hepa-1c1c7 cells assessed as cell viability. Format: functional, cell-based. In short, it runs like this:
(§1)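 Cell viability of wild-type and both mutant Hepa 1c1c7 lines measured alongside QR induction; IC50 = half-maximal inhibitory concentration of viability, mean ± SD, n = 2.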

Data set [2] is described as follows: Chemoprevention index, ratio of IC50 for mouse Hepa-1c1c7 cells to drug level required to double specific NADPH:quinone reductase activity in mouse Hepa-1c1c7 cells. Format: functional. The procedure, abridged:
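QR induction measured in wild-type Hepa 1c1c7 murine hepatoma cells and two mutant lines (one lacking a functional Ah receptor, one unable to move receptor–ligand complex to the nucleus) by a previously described method; concentrations 2-30 µM; CD = concentration doubling specific QR activity; chemoprevention index = cell-viability IC50 divided by CD.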

Data set [3] in a line: Inhibition of mouse Hepa-1c1c7 Bprc1 mutant cells assessed as cell viability. Format: functional. In short, it runs like this: as §1
Data set [4] can be described thus: Inhibition of mouse Hepa-1c1c7 TAOc1Bprc1 mutant cells assessed as cell viability. Format: functional. The procedure, abridged: as §1
Data set [5] concerns HepG2. Briefly: Induction of antioxidant response element activity in human HepG2 cells at 10 uM by luciferase based chemiluminescence assay. Format: functional, cell-based. The procedure, abridged:
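HepG2 human hepatoma cells stably transfected with an ARE-luciferase plasmid were treated with test agent at 10 µM, with DMSO (0.5% final) as vehicle control. Luciferase was read by chemiluminescence and expressed as fold induction over control, as means of three determinations ± SD. Significance was tested by Student's t-test (p < 0.05).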

A short description of data set [6]: Chemoprevention index, ratio of IC50 for mouse Hepa-1c1c7 Bprc1 mutant cells to drug level required to double specific NADPH:quinone reductase activity in mouse Hepa-1c1c7 Bprc1 mutant cells. Format: functional. In short, it runs like this:
(§2)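 Hepa 1c1c7 mutant lines; the index is the IC50 for cell viability (half-maximal inhibition; mean ± SD, n = 2) divided by the concentration that doubles QR specific activity (CD) in the same mutant line.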

In data set [7] the test system is Rattus norvegicus. Briefly: Toxicity in DMBA-induced mammary carcinogenesis in Sprague-Dawley rat assessed as body weight changes up to 20000 mg/kg administered 7 days pre-DMBA challenge continued for 7 days post-DMBA challenge assessed after 120 days. Format: organism-based. More on the design: dose 20000 mg/kg. The settings on record: in vivo, 2880 h. In short, it runs like this:
(§3)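 Dose-finding prior to tumor study: diets with 1000, 2000, 3000, 4000, 5000 and 20 000 mg/kg diet; toxicity judged by body weight change and necropsy.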

A short description of data set [8]: Chemoprevention index, ratio of IC50 for mouse Hepa-1c1c7 TAOc1Bprc1 mutant cells to drug level required to double specific NADPH:quinone reductase activity in mouse Hepa-1c1c7 TAOc1Bprc1 mutant cells. Format: functional. The procedure, abridged: as §2
For data set [9], the system named is HepG2. Briefly: Induction of antioxidant response element activity in human HepG2 cells by luciferase based chemiluminescence assay. Format: functional, cell-based. The procedure, abridged: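 HepG2 human hepatoma cells stably transfected with an ARE-luciferase plasmid; treated with 1.9-30 µM test agent, 10 µM 4′-bromoflavone or 10 µM sulforaphane positive controls, DMSO 0.5% final as vehicle control; chemiluminescence luciferase read-out as fold over control; mean of three determinations ± SD, Student's t-test p < 0.05.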

Data set [10] concerns HepG2. Nature of the data set: Cytotoxicity against human HepG2 cells at 7.5 to 30 uM. Format: functional, cell-based.
Data set [11] has as its system Rattus norvegicus. Briefly: Inhibition of DMBA-induced mammary carcinogenesis in Sprague-Dawley rat assessed as increase in tumor latency at 5000 mg/kg administered 7 days pre-DMBA challenge continued for 7 days post-DMBA challenge assessed after 120 days. Format: functional, organism-based. More on the design: dose 5000 mg/kg. The procedure, abridged:
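Female Sprague-Dawley rats given DMBA, as described previously; test agent in diet at 2500 or 5000 mg/kg diet from 7 days before to 7 days after DMBA, then unsupplemented diet; 20 rats/group; tumor latency, incidence over 120 days and body weight recorded.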

Data set [12] can be described thus: Inhibition of 7,12-dimethylbenz[a]anthracene-induced preneoplastic lesions in a mouse mammary gland culture at 10 ug/mL. Format: functional.
Data set [13] relates to Rattus norvegicus. Nature of the data set: Toxicity in DMBA-induced mammary carcinogenesis in Sprague-Dawley rat assessed as necropsy up to 20000 mg/kg administered 7 days pre-DMBA challenge continued for 7 days post-DMBA challenge assessed after 120 days. To be noted: in vivo, 2880 h. Details: dose 20000 mg/kg. Format: organism-based. In short, it runs like this: as §3

Take `O=c1cc(-c2ccc(Br)cc2)oc2ccccc12`: the IC50 in data set [1], in data set [3] and in data set [4] was over 62.5 µM each time. Moreover, the Ratio in data set [2] is recorded as over 2700. For the same molecule, the result in [5] was Active.
`O=C(/C=C/c1ccc(O)cc1)c1ccc(O)cc1O` [ISOLIQUIRITIGENIN]: the IC50 in data set [1] stood at 19.6 µM; in data set [3], 16.2 µM; in [4] it was 22 µM. The Ratio in [2] is 11; in data set [6], 2; in data set [8], 10. For the same molecule, the Activity entry was “Non-toxic” in data set [7], “Dose-dependent effect” in data set [9] and “Non-toxic” in data set [13]. The outcome in [10] was inactive. Moreover, the outcome in data set [11] was Active. For the same molecule, in data set [12], at 10 µg/mL the inhibition was 76%.
With `C[S+]([O-])CCCCN=C=S` (centres undefined) [SULFORAPHANE], the IC50 is 6.3 µM in data set [1], 7.6 µM in data set [3] and 5.9 µM in data set [4]. The Ratio amounted to 21 in data set [2], 16 in data set [6] and 18 in [8]. For the same molecule, in data set [5], the result was Active.
